Experimental findings from paper PMC10668576 (RSC Advances, 2023) are described below.

In brackets after ≈: the same amount, converted by molar mass.

Series [1] concerns Pseudomonas aeruginosa. As to the kind of experiment: Minimum inhibitory concentration, serial dilution. Format: cell-based. An outline of the steps:
(§1)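 Inoculum was 10^6 cfu mL−1, incubated at 37 °C for 18–24 h. Wells were inspected for presence or absence of growth, and MIC was taken as the lowest concentration preventing growth. Each organism was tested on three separate occasions.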

Series [2] deals with Pseudomonas aeruginosa. Nature of the series: Disk diffusion inhibition zones. The following applies: 24 h. In kind it is cell-based. Put shortly: (§2)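 Test compound was dissolved in DMSO at 1000 μg mL−1 and soaked onto sterile 6 mm filter-paper discs. Discs were placed on Mueller–Hinton agar inoculated with fresh cultures suspended in sterile physiological water, then incubated at 37 °C for 24 h. DMSO discs served as negative control, with azithromycin (30 mg mL−1) as reference. Clear-zone width was read in mm with a transparent ruler.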

In series [3] the test system is Escherichia coli. As to the kind of experiment: Minimum inhibitory concentration, serial dilution. In kind it is cell-based. Put shortly: as §1
Series [4] deals with Escherichia coli. As to the kind of experiment: Disk diffusion inhibition zones. Format: cell-based. The following applies: 24 h. Put shortly:
as §2

The test system of series [5] is Bacillus cereus. Nature of the series: Disk diffusion inhibition zones. Format: cell-based. The following applies: 24 h. Put shortly:
as §2
In general terms: Agar diffusion results depend on both activity and mobility in agar.

The subject of series [6] is Stenotrophomonas maltophilia. As to the kind of experiment: Minimum inhibitory concentration, serial dilution. In kind it is cell-based. An outline of the steps:
as §1

The test system of series [7] is Staphylococcus epidermidis. Nature of the series: Disk diffusion inhibition zones. Format: cell-based. The following applies: 24 h. Put shortly: as §2
A short description of series [8]: Acute parenteral toxicity in rats. In kind it is in vivo. The following applies: 0.5 to 50 mg per kg body weight, 14 days observation. An outline of the steps:
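Single parenteral dose of test compound dissolved in ethanol with gentle heating, given by tuberculin syringe following OECD 425 to female albino Wistar rats (190 ± 20 g), 3 per dose, at 0.5, 1, 10, 30 or 50 mg kg−1. Controls were ethanol-injected and non-injected rats. Rats were observed every 30 min for 6 h, then through 24 h and daily to 14 days. Organs were examined macroscopically and weighed on day 15.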

For series [9], the system named is Aeromonas sobria. Nature of the series: Minimum inhibitory concentration, serial dilution. In kind it is cell-based. An outline of the steps:
as §1

The subject of series [10] is Aeromonas sobria. Nature of the series: Disk diffusion inhibition zones. In kind it is cell-based. The following applies: 24 h. Put shortly: as §2
The test system of series [11] is Bacillus cereus. As to the kind of experiment: Minimum inhibitory concentration, serial dilution. Format: cell-based. Put shortly:
as §1

Series [12] deals with Staphylococcus epidermidis. As to the kind of experiment: Minimum inhibitory concentration, serial dilution. In kind it is cell-based. Put shortly: as §1
Series [13] has as its system Klebsiella pneumoniae. Nature of the series: Disk diffusion inhibition zones. Format: cell-based. The following applies: 24 h.
Another series concerns burn wounds. Nature of the series: Burn healing assay in rats. In kind it is in vivo, albino Wistar female rats. The following applies: 1% cream, one application per 24 h on burn wound, n = 3.
Series [14] has as its system Staphylococcus aureus. As to the kind of experiment: Minimum inhibitory concentration, serial dilution. Format: cell-based. The following applies: Muller Hinton broth, 37 °C, 18 to 24 h. An outline of the steps:
as §1

The subject of series [15] is Stenotrophomonas maltophilia. As to the kind of experiment: Disk diffusion inhibition zones. In kind it is cell-based. The following applies: 24 h. An outline of the steps:
as §2

The subject of series [16] is Klebsiella pneumoniae. As to the kind of experiment: Minimum inhibitory concentration, serial dilution. In kind it is cell-based.
The test system of series [17] is Staphylococcus aureus. Nature of the series: Disk diffusion inhibition zones. In kind it is cell-based. The following applies: 24 h. An outline of the steps:
as §2

Broadly, the MIC is the smallest concentration in the dilution series that meets the test's criterion for growth inhibition. Read a high MIC as weaker potency. For orientation: zone of inhibition means the size of the clear area around the sample on an inoculated plate. For `O=C(Nc1nccs1)c1cc(N=Nc2nccs2)ccc1O` [Compound 3a, 2-Hydroxy-N-(thiazol-2-yl)-5-(thiazol-2-yldiazenyl)benzamide], the MIC in the series on Pseudomonas aeruginosa [1] came to 60 µg/mL (≈ 181 µM); against Escherichia coli [3], 80 µg/mL (≈ 241 µM); in [6] it was 60 µg/mL (≈ 181 µM); in the series on Aeromonas sobria [9] it was 40 µg/mL (≈ 121 µM); in the series on Bacillus cereus [11], 100 µg/mL (≈ 302 µM); in series [12], 80 µg/mL (≈ 241 µM). Further, the MIC in the series on Staphylococcus aureus [14] (Staphylococcus aureus) came out at 10 µg/mL (≈ 30.2 µM); in the series on Klebsiella pneumoniae [16], 200 µg/mL (≈ 604 µM). Also, the zone of inhibition at 1000 µg/mL with Pseudomonas aeruginosa [2] stood at 9 mm; in the series with Escherichia coli [4] it was 9 ± 0.33 mm; in the series on Bacillus cereus [5] it was 10 ± 0.23 mm; in [7] it was 18 ± 0.26 mm; in the series on Aeromonas sobria [10], 10 ± 0.15 mm; in the series with Klebsiella pneumoniae [13], 13 ± 0.22 mm. Moreover, the zone of inhibition at 1000 µg/mL in series [15] worked out at 9 ± 0.28 mm; in the series on Staphylococcus aureus [17], 13 ± 0.21 mm. In addition, in series [8], the Mortality result was “no occurrences of mortality”. In addition, the Signs of toxicity entry in series [8] is given as “did not display any noteworthy signs of toxicity”. Further, the “Day utilized for recovery” value in the series on burn wounds was determined as 26 days.
On to `O=C(Nc1ccc(S(=O)(=O)c2nccs2)cc1)c1cc(N=Nc2nccs2)ccc1O` [Compound 3c, 2-Hydroxy-5-(thiazol-2-yldiazenyl)-N-(4-(thiazol-2-ylsulfonyl)phenyl)benzamide], for which the zone of inhibition at 1000 µg/mL was found to be 9 ± 0.33 mm in the series with Pseudomonas aeruginosa [2]; 9 ± 0.16 mm with Escherichia coli [4]; 10 ± 0.13 mm with Bacillus cereus [5]; 12 ± 0.43 mm in series [7]; 10 ± 0.33 mm in the series with Aeromonas sobria [10]; 12 ± 0.11 mm with Klebsiella pneumoniae [13]. Besides, the zone of inhibition at 1000 µg/mL in series [15] amounted to 9 ± 0.21 mm; with Staphylococcus aureus [17], 16 ± 0.09 mm. Further, the MIC in the series on Escherichia coli [3] amounted to 20 µg/mL (≈ 42.4 µM); in series [6], 40 µg/mL (≈ 84.8 µM); in the series with Aeromonas sobria [9], 40 µg/mL (≈ 84.8 µM); in series [12], 40 µg/mL (≈ 84.8 µM); in the series with Staphylococcus aureus [14] (Staphylococcus aureus), 10 µg/mL (≈ 21.2 µM). Also, the Mortality entry in series [8] is recorded as “no occurrences of mortality”. Also, the Signs of toxicity result in series [8] was “did not display any noteworthy signs of toxicity”. Besides, the “Day utilized for recovery” value with burn wounds stood at 27 days.
For `O=C(Nc1nc2ccccc2s1)c1cc(N=Nc2nccs2)ccc1O` [Compound 3b, N-(Benzo[d]thiazol-2-yl)-2-hydroxy-5-(thiazol-2-yldiazenyl)benzamide], the MIC was 40 µg/mL (≈ 105 µM) in the series on Pseudomonas aeruginosa [1]; 20 µg/mL (≈ 52.4 µM) with Escherichia coli [3]; 20 µg/mL (≈ 52.4 µM) in series [6]; 10 µg/mL (≈ 26.2 µM) against Aeromonas sobria [9]; 80 µg/mL (≈ 210 µM) against Bacillus cereus [11]; 10 µg/mL (≈ 26.2 µM) in series [12]. In addition, the MIC came out at 20 µg/mL (≈ 52.4 µM) in the series with Staphylococcus aureus [14] (Staphylococcus aureus) and 80 µg/mL (≈ 210 µM) against Klebsiella pneumoniae [16]. Besides, the zone of inhibition at 1000 µg/mL in the series on Pseudomonas aeruginosa [2] was 9 mm; with Escherichia coli [4], 9 ± 0.14 mm; with Bacillus cereus [5], 10 ± 0.33 mm; in [7], 14 ± 0.23 mm; in the series with Aeromonas sobria [10], 10 ± 0.28 mm; in the series on Klebsiella pneumoniae [13], 14 ± 0.28 mm. The zone of inhibition at 1000 µg/mL in [15] amounted to 10 ± 0.04 mm; with Staphylococcus aureus [17], 13 ± 0.58 mm. In [8], the Mortality entry is “no occurrences of mortality”. In addition, the Signs of toxicity result in series [8] is “did not display any noteworthy signs of toxicity”. For the same compound, in the series with burn wounds, the “Day utilized for recovery” value was 24 days.
`CC[C@H]1OC(=O)[C@H](C)[C@@H](O[C@H]2C[C@@](C)(OC)[C@@H](O)[C@H](C)O2)[C@H](C)[C@@H](O[C@@H]2O[C@H](C)C[C@H](N(C)C)[C@H]2O)[C@](C)(O)C[C@@H](C)CN(C)[C@H](C)[C@@H](O)[C@]1(C)O` [azithromycin, reference compound]: the zone of inhibition at 1000 µg/mL in the series on Pseudomonas aeruginosa [2] amounted to 7 ± 0.14 mm; with Escherichia coli [4], 7 ± 0.32 mm; with Bacillus cereus [5] it was 11 ± 0.31 mm; in [7] it was 11 ± 0.32 mm; in the series with Aeromonas sobria [10], 18 ± 0.41 mm; in the series on Klebsiella pneumoniae [13], 20 ± 0.26 mm. Further, the zone of inhibition at 1000 µg/mL worked out at 10 ± 0.02 mm in series [15] and 15 ± 0.09 mm with Staphylococcus aureus [17]. Moreover, the MIC with Escherichia coli [3] came to 20 µg/mL (≈ 26.7 µM); in series [6], 40 µg/mL (≈ 53.4 µM); with Aeromonas sobria [9], 20 µg/mL (≈ 26.7 µM); in the series with Bacillus cereus [11], 80 µg/mL (≈ 107 µM); in series [12], 80 µg/mL (≈ 107 µM); against Staphylococcus aureus [14] it was 20 µg/mL (≈ 26.7 µM). Also, the MIC with Staphylococcus aureus [14] (Staphylococcus aureus) came out at 40 µg/mL (≈ 53.4 µM); against Klebsiella pneumoniae [16], 60 µg/mL (≈ 80.1 µM).
`O=C(O)c1cc(N=Nc2nccs2)ccc1O` [Compound 3, 2-Hydroxy-5-(thiazol-2-yldiazenyl)benzoic acid]: the MIC in the series with Pseudomonas aeruginosa [1] was 80 µg/mL (≈ 321 µM); against Escherichia coli [3], 60 µg/mL (≈ 241 µM); in [6] it was 40 µg/mL (≈ 160 µM); against Aeromonas sobria [9] it was 20 µg/mL (≈ 80.2 µM); in the series on Bacillus cereus [11], 20 µg/mL (≈ 80.2 µM); in [12], 10 µg/mL (≈ 40.1 µM). The MIC against Staphylococcus aureus [14] (Staphylococcus aureus) was determined as 10 µg/mL (≈ 40.1 µM); against Klebsiella pneumoniae [16], 80 µg/mL (≈ 321 µM). In addition, the zone of inhibition at 1000 µg/mL in the series with Pseudomonas aeruginosa [2] is 10 ± 0.33 mm; in the series on Escherichia coli [4] it was 9 mm; with Bacillus cereus [5] it was 10 ± 0.03 mm; in series [7], 14 ± 0.25 mm; in the series on Aeromonas sobria [10], 10 ± 0.31 mm; in the series with Klebsiella pneumoniae [13] it was 11 ± 0.31 mm. The zone of inhibition at 1000 µg/mL is 8 ± 0.11 mm in series [15] and 12 ± 0.23 mm in the series on Staphylococcus aureus [17].
